Source: PubChem BioAssay (several laboratories)
Hits are enriched below; roughly 9.4% of the tested compounds scored in any of these assays.
Beta cell apopt: beta cell apoptosis inhibition; INS-1E cytokine-induced death, ATP luminescence, 48 h; percent of positive-control rescue, neutral wells zero; protection from apoptosis, % (test concentration not listed); 0.8% of 300,000 active;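 active = Every replicate reaches about 75%, or at least half do and their mean reaches it too, limit read from the data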;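 note: higher means more ATP so stronger rescue from cytokine killing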
L major viab: Leishmania major promastigote growth inhibition; Leishmania major promastigotes, resazurin fluorescence viability; inhibition, % at 10 µM; 9% of 200,000 active; AID 1063; in the data active = inhibition above about 50%;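 note: promastigotes grown with compound for 44 hours at 28 °C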
CSC inhib: cancer stem cell inhibition. 1.1% of 300,000 active. cancer stem cell-like cells viability, luminescence. inhibition, % at 7.5 µM; in the data active = inhibition above about 75%; tested in HMLE shEcad cells
SKKanGAS inh: blocks kanamycin growth of S. pyogenes SKKanGAS strain | BacTiter-Glo, 6 h | 1.3% of 300,000 active | inhibition, % at 7.5 µM | AID 1662;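 active = mean replicate score, as percent of positive control median, at least 50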;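 note: strain carries kanamycin resistance gene driven by streptokinase promoter and grows in 40 µg/ml kanamycin; loss of luminescence reflects streptokinase promoter inhibition or plain growth inhibition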
Mdm2-MdmX inh: disrupts the human Mdm2-MdmX interaction; O15151+Q00987; SaOS-2 split-luciferase Mdm2/MdmX complementation, luminescence; inhibition, % at 8 µM; 3% of 330,000 active; AID 485346;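 active = inhibition of at least 50% at 8 µM in the primary screen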
Target sequence (O15151 whole entry, looked up): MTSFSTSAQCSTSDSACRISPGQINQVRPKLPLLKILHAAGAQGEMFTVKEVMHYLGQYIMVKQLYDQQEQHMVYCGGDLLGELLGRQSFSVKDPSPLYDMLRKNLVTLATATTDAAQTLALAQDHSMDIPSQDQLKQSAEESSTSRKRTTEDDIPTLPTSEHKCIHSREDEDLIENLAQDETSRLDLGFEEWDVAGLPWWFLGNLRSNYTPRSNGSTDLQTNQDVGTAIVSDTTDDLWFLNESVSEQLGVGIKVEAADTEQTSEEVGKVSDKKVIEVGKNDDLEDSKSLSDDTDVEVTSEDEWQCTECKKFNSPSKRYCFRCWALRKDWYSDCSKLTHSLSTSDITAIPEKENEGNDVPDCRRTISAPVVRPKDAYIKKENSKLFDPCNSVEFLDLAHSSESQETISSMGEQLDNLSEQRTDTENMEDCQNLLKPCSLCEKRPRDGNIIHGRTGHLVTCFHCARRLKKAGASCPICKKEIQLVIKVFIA
Target sequence (Q00987 whole entry, looked up): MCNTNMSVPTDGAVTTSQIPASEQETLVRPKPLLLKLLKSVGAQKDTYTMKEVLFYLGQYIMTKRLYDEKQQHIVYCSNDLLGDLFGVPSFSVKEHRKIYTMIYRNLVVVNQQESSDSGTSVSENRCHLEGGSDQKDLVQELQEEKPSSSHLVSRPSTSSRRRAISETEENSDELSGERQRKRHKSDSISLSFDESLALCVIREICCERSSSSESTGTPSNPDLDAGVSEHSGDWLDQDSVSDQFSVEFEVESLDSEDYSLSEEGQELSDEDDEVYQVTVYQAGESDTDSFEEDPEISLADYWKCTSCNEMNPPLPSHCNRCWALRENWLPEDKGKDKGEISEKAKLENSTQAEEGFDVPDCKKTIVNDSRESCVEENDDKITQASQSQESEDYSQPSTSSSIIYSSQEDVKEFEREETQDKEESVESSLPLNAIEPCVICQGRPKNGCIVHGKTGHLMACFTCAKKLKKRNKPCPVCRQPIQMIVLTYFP
T cruzi repl: T. cruzi replication inhibition; inhibition, % (no concentration beside the values); 1.4% of 300,000 active; T. cruzi beta-gal in NIH3T3, luminescence, 90 h;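 active = mean inhibition across valid replicates above about 55%, limit read from the data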;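 note: signal also drops with host cell toxicity which is not excluded here; higher percent means less beta-gal luminescence so fewer parasites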
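Incubation – ≥90 h infection period, 3 h prior cell attachment · System – NIH/3T3 fibroblasts plus reporter T. cruzi · Doses – compound pinned at 50 nL/well, DMSO · Read-out basis – percent inhibition of parasite-derived β-gal signal · Signal – luminescent β-galactosidase signal after 60 min lysis · Also added – 5000 T. cruzi trypomastigotes/well · Medium – Low-serum DMEM with 2% FBS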
Of the large screens only hits and unclear results are named; the others gave an inactive call.

O=C(CCCCCNC(=O)c1ccccc1)N=Nc1c(O)[nH]c2c(Br)cc(Br)cc12	SKKanGAS inh 59
CC(C)N1CCc2c(sc(NC(=O)CN3C(=O)c4ccccc4C3=O)c2C(N)=O)C1	none
CCOc1cc(CNc2ccc(S(N)(=O)=O)cc2)cc(Cl)c1OC	none
CN(C)CCN(C(=O)c1cccc2ccccc12)c1nc2cc3c(cc2s1)OCO3	none (no result: L major viab)
O=C1CC(N2CCN(C/C=C/c3ccccc3)CC2)C(=O)N1Cc1cccs1 (stereo not given)	L major viab 89
CCOC(=O)C1(Cc2cccc(OC)c2)CCN(Cc2cccc(OC)c2OC)CC1	none (no result: Beta cell apopt)
CCOC(=O)c1ccc(Cl)c(S(=O)(=O)N2CCCC2)c1	none
CC1(C)Cc2c(ccc3ccccc23)/C(=C/C#N)N1	none
CC1CSc2n(-c3cccc(C(F)(F)F)c3)cc(-c3ccccc3)[n+]21 (stereo not given)	L major viab 87
COc1ccc(CCNc2ncnc3[nH]ncc23)cc1OC	none
Cc1ccc(C)n1-c1ccc(C(=O)NC2CCN(Cc3ccccc3)CC2)cc1	L major viab 81
Cn1c(=O)c2c(nc(CN3CCN(C(=O)c4ccco4)CC3)n2CC(=O)C(C)(C)C)n(C)c1=O	none (no result: L major viab)
COc1ccc(NC(=O)COC(=O)/C=C/c2ccc(OC)c(S(=O)(=O)N3CCOCC3)c2)cc1	L major viab 57
C/C(=N\NC(=O)c1ccc(F)cc1)c1cccc(NC(=O)c2ccco2)c1	L major viab 67
CCOc1ccc(NC(=S)NC(C)CCc2ccccc2)cc1 (stereo not given)	none
Cc1ccc(C(=O)COC(=O)c2cn(-c3ccccc3)nc2-c2ccccc2)cc1[N+](=O)[O-]	Beta cell apopt 99.4, CSC inhib inconclusive
NCCCCCNC(=O)c1[nH]cnc1C(=O)N[C@@H](Cc1ccccc1)C(=O)OCc1ccccc1	none (no result: L major viab, SKKanGAS inh, T cruzi repl)
CCN(CC)S(=O)(=O)c1ccc(/C=C/C(=O)Nc2ccc(N3CCOCC3)cc2)cc1	none (no result: L major viab)
Cc1cc(C(=O)N/N=C/c2ccc(OC(=O)c3ccccc3Br)cc2)n[nH]1	none
Cc1nc2c(-c3ccccc3)c(C)nn2c(N)c1-c1ccccc1	L major viab 100
Cc1ccc(OC(=O)c2sc3ncn(C)c(=O)c3c2C)cc1	SKKanGAS inh 78
Cc1c(Cl)ccc2sc(N3CCN(C(=O)C4=COCCO4)CC3)nc12	none (no result: Beta cell apopt, L major viab)
Cn1c(SCC(=O)NNC(=O)Cc2ccccc2)nc2ccccc2c1=O	none
CC(NC(=S)Nc1ccccc1Cl)C(c1cccs1)N1CCCC1 (stereo not given)	L major viab 84
COc1ccc(-c2nn(-c3ccccc3)cc2C(=O)NC(=S)NNC(=O)c2ccncc2)cc1	SKKanGAS inh 89
CC1C(c2ccccc2)N(C)C(c2ccccc2)CC1(O)c1ccccc1 (stereo not given)	L major viab 98
CCCC[C@@H]1CNC(=S)N1CC1CCCCC1	none (no result: L major viab)
O=C(NC1CCCCC1)c1ccc(S(=O)(=O)NCc2ccco2)cc1	none
CCCC(=O)NC(c1ccco1)c1cc([N+](=O)[O-])c2cccnc2c1O (stereo not given)	CSC inhib 77, SKKanGAS inh 54
N#CC1=C(N)NC(SCC(=O)c2ccc(Cl)cc2)=C(C#N)C12CCCC2	none
c1ccc2c(c1)oc1c(NCCCN3CCOCC3)ncnc12	L major viab 96
CCN(CC)S(=O)(=O)c1ccc2c(c1)c(=O)c(C(=O)NCCc1ccc(OC)c(OC)c1)cn2C	none (no result: Beta cell apopt, L major viab, CSC inhib)
O=S(=O)(Nc1ccc2ccccc2n1)c1ccc2c(c1)CCO2	none (no result: L major viab)
O=C(c1ccc(F)cc1)c1cc2ccc(O)cc2oc1=O	SKKanGAS inh 65.4 (no result: L major viab)
COC(=O)c1cc2sccc2n1Cc1nc(-c2cccc(Cl)c2)oc1C	L major viab 64
Cc1cccc(OCC(=O)Nc2ccc(C(=O)NCc3cccnc3)cc2)c1	Beta cell apopt 113
N#Cc1ccccc1Sc1ccccc1C(=O)NCC(c1ccco1)N1CCCCC1 (stereo not given)	none (no result: L major viab, SKKanGAS inh, T cruzi repl)
CC(OC(=O)c1cccc(N2C(=O)c3ccccc3C2=O)c1)C(=O)Nc1ccc(N(C)C)cc1 (stereo not given)	L major viab 56
O=C(Nc1ccncc1)c1cc(-c2cccc(Br)c2)nc2ccccc12	CSC inhib 106 (no result: L major viab)
OC(CN1CCN(c2ccccn2)CC1)Cn1c2ccc(Cl)cc2c2cc(Cl)ccc21 (stereo not given)	CSC inhib 105
COc1ccc(CCNC(=O)CN(Cc2ccc(Cl)cc2)S(C)(=O)=O)cc1	none (no result: L major viab)
COc1cc(NC(=O)C2CCCO2)c(OC)cc1NC(=O)c1ccccc1 (stereo not given)	L major viab 83
O=C(Nc1nnc(-c2ccc3c(c2)CCCC3)o1)c1c(F)cccc1F	SKKanGAS inh 95
COc1ccccc1NS(=O)(=O)c1cccc(C(=O)OCc2nc3ccccc3s2)c1	L major viab 90
Cc1ccc(C(=O)CN(CCCC(N)=O)S(=O)(=O)c2ccc([N+](=O)[O-])cc2)cc1	none (no result: L major viab, SKKanGAS inh, T cruzi repl)
CCc1ccc(CNC(=O)C2CCN(S(=O)(=O)N3CCC4(CC3)OCCO4)CC2)cc1	none
O=C(CC1CC2CCC1C2)OCC(=O)c1c[nH]c2ccccc12 (stereo not given)	L major viab 72.1
O=C(NCC(c1cccs1)N1CCOCC1)c1ccc(Cl)s1 (stereo not given)	CSC inhib 78
CCN(CC)CCCn1c(C)cc2c(c1=O)C(c1cccc(Cl)c1)C(C#N)=C(N)O2 (stereo not given)	L major viab 67 (no result: Beta cell apopt, CSC inhib, SKKanGAS inh, Mdm2-MdmX inh, T cruzi repl)
Cc1cc(=S)nc(-c2ccccn2)[nH]1	none (no result: L major viab)
CCOc1cc(/C=N/NC(=O)c2cccnc2)ccc1OC(=O)c1ccco1	none
CCN1CCN(CCNC(=O)c2ccc(/C=C3/Sc4ccccc4N(Cc4ccccc4C)C3=O)cc2)CC1	L major viab 100.2 (no result: Beta cell apopt, CSC inhib, Mdm2-MdmX inh)
N#Cc1c(-n2cccc2C=O)sc2c1CCCC2	L major viab 52
COc1cc(OC)cc(C(=O)NCCNc2nc3cc(C)cc(C)c3cc2C#N)c1	CSC inhib 77 (no result: L major viab)
O=C(C[n+]1cc2ccccc2c2ccccc21)c1ccccc1	L major viab 99.3
COc1ccccc1NS(=O)(=O)c1cccc(NC(=O)c2[nH]c(C)c(C(C)=O)c2C)c1	Beta cell apopt 76 (no result: L major viab)
CCc1ccccc1NC(=O)CN(C)C(=O)c1cc(C2CC2)nc2c1cnn2C(C)C	none (no result: L major viab, SKKanGAS inh, T cruzi repl)
O=C(c1ccc(F)cc1)N1CCN2C(=O)c3ccccc3C12c1ccc(Cl)cc1 (stereo not given)	none
O=C1OC(N2CCN(C/C=C/c3ccccc3)CC2)c2ccccc21 (stereo not given)	L major viab 56
COCCNC(=O)Cn1cc(/C=C(\C#N)C(=O)NC2CCCC2)c2ccccc21	none (no result: Beta cell apopt, L major viab)
Cc1cccc(NC(=O)Cn2nc(-c3cccs3)ccc2=O)c1C	none (no result: L major viab)
